# Results from ChEMBL document CHEMBL1133507, “Novel bronchodilators: synthesis, transamination reactions, and pharmacology of a series of pyrazino[2,3-c][1,2,6]thiadiazine 2, 2-dioxides” (2000).
# Calls of active or inactive are those of the source. No cut-off for these calls is given here.
# Legend:
# Assay type in all cases: functional
# Cavia porcellus [1] = species: Cavia porcellus; test: Bronchodilatory activity in vitro by tracheal tone inhibition at 30 ug/mL in guinea pig tracheal muscle.; details: Muscle tissue
# Procedure, shortened: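 In vitro tracheal relaxation. Percent inhibition was recorded with 30 µg/mL test compound, each concentration assayed in duplicate. Inhibition above 50% was taken as pharmacologically significant.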
# Cavia porcellus [2] = species: Cavia porcellus; test: Tracheal relaxing activity expressed as minimum inhibitory concentration required to obtain a inhibitory response by more than 50%; NA denotes no activity at 30 ug/mL.
# Procedure, shortened: (§1)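 Tracheal relaxation was tested over several concentrations, each in duplicate. The value is the lowest concentration (µg/mL) giving more than 50% inhibition of the response.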
# Cavia porcellus [3] = species: Cavia porcellus; test: Tracheal relaxing activity expressed as minimum inhibitory concentration required to obtain a inhibitory response by more than 50%; procedure, shortened: as §1
SMILES,inhibition at 30 µg/mL (Cavia porcellus [1]) [%],MIC (Cavia porcellus [2]),MIC (Cavia porcellus [3]) [µg/mL]
CCN1c2nc(C(C)C)c(C(C)C)nc2C(N)=NS1(=O)=O,0,inactive,
CCc1nc2c(nc1C)C(NN)=NS(=O)(=O)N2CC,72,,30
CCc1nc2c(nc1C)C(NCCN(C)C)=NS(=O)(=O)N2CC,34,inactive,
CCN1c2nc(-c3ccccc3)c(C)nc2C(N)=NS1(=O)=O,100,,3
CN1c2nccnc2C(N)=NS1(=O)=O,22,inactive,
CCN1c2nc(C)c(-c3ccccc3)nc2C(N)=NS1(=O)=O,93,,30
CCN1c2nc(C)c(Br)nc2C(N)=NS1(=O)=O,88,,10
CN1c2ncc(-c3ccccc3)nc2C(N)=NS1(=O)=O,56,,30
CCN1c2nc(-c3ccccc3)c(Br)nc2C(N)=NS1(=O)=O,63,,30
CN1c2nc3c(nc2C(N)=NS1(=O)=O)CCCCC3,88,,10
Cc1nc2c(nc1C)N(C)S(=O)(=O)N=C2NCc1ccccn1,31,inactive,
CCN1c2ncc(-c3ccccc3)nc2C(N)=NS1(=O)=O,20,inactive,
CCCCc1nc2c(nc1C)C(N)=NS(=O)(=O)N2C,64,,10
CCOC(=O)CN1c2ncc(C)nc2C(N)=NS1(=O)=O,20,inactive,
CCN1c2nc(C)cnc2C(N)=NS1(=O)=O,42,inactive,
CCN1c2nc3c(nc2C(N)=NS1(=O)=O)CCCC3,82,,10
CCc1cnc2c(n1)C(N)=NS(=O)(=O)N2CC,72,,10
CCCc1nc2c(nc1C)C(N)=NS(=O)(=O)N2CC,34,inactive,
CCN1c2ncc(C)nc2C(NCc2ccccc2)=NS1(=O)=O,27,inactive,
CCN1c2ncc(C(C)(C)C)nc2C(N)=NS1(=O)=O,86,,30
CCc1nc2c(nc1C)C(NCCO)=NS(=O)(=O)N2CC,41,inactive,
CCNC1=NS(=O)(=O)N(CC)c2ncc(C)nc21,63,,30
CCc1nc2c(nc1C)C(N)=NS(=O)(=O)N2CC,0,inactive,
CCN1c2nc(-c3ccccc3)cnc2C(NCc2ccccc2)=NS1(=O)=O,20,inactive,
CN1c2nc(-c3ccccc3)cnc2C(NCCN)=NS1(=O)=O,6,inactive,
Cc1nc2c(nc1-c1ccccc1)C(N1CCCC1)=NS(=O)(=O)N2C,10,inactive,

SMILES,inhibition at 30 µg/mL (Cavia porcellus [1]) [%],MIC (Cavia porcellus [2]),MIC (Cavia porcellus [3]) [µg/mL]
CCOC(=O)CN1c2nc(-c3ccccc3)cnc2C(N)=NS1(=O)=O,72,,10
CCc1nc2c(nc1C)N(CC)S(=O)(=O)N=C2N,95,,10
CCN1c2ncc(C(C)C)nc2C(N)=NS1(=O)=O,57,,30
Cc1nc2c(nc1C)N(CCO)S(=O)(=O)N=C2N,59,,30
CCc1nc2c(nc1C)C(NC)=NS(=O)(=O)N2CC,75,,30
CCNC1=NS(=O)(=O)N(CC)c2ncc(-c3ccccc3)nc21,74,,10
CCCN1c2nc(CC)c(C)nc2C(N)=NS1(=O)=O,51,,30
CCN1c2nc(-c3ccccc3)cnc2C(N)=NS1(=O)=O,95,,3
Cn1c(=O)c2nc[nH]c2n(C)c1=O.O [THEOPHYLLINE],60,,30
CCOC(=O)CN1c2nc(C)c(C)nc2C(N)=NS1(=O)=O,15,inactive,
Cc1cnc2c(n1)C(N)=NS(=O)(=O)N2C,45,inactive,
CCc1nc2c(nc1C)C(N)=NS(=O)(=O)N2C,95,,3
Cc1nc2c(nc1C)N(CC(=O)O)S(=O)(=O)N=C2N,13,inactive,
CCN1c2nc(C)c(C)nc2C(N)=NS1(=O)=O,33,,
CCN1c2ncc(C)nc2C(N)=NS1(=O)=O,67,,30
CCN1c2nc(-c3ccccc3)c(-c3ccccc3)nc2C(N)=NS1(=O)=O,24,inactive,
CCN1c2nccnc2C(N)=NS1(=O)=O,13,inactive,
CN1c2nc(-c3ccccc3)c(Cl)nc2C(N)=NS1(=O)=O,86,,30
CN1c2nc(-c3ccccc3)cnc2C(NN)=NS1(=O)=O,81,,10
CCc1cnc2c(n1)N(CC)S(=O)(=O)N=C2N,80,,30
CCCc1cnc2c(n1)C(N)=NS(=O)(=O)N2CC,90,,10
CCCN1c2nc(C)c(C)nc2C(N)=NS1(=O)=O,58,,30
CCN1c2nc(C(C)C)c(C)nc2C(N)=NS1(=O)=O,55,,30
CCc1nc2c(nc1CC)N(CC)S(=O)(=O)N=C2N,0,inactive,
Cc1nc2c(nc1C)N(C)S(=O)(=O)N=C2N,92,,3
